# Legend:
# [1] = Area under the curve during systemic administration; type: ADME; set-up: concentration or dose not given beside the values; details: other: systemic administration
# [2] = Biological half-life in the rat; type: ADME, organism-based; details: in vivo
# In short: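 Half-life determined after intravenous dosing in rats.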
# [3] = target: Protein farnesyltransferase (Bos taurus, UniProt P29702+P49355); assay: In vitro inhibition of farnesyltransferase purified from bovine brain using scintillation proximity assay
# NIH3T3 = assay: In Vitro inhibition of Ha-Ras procession by using subconfluent NIH3T3 ras-transformed cells; type: functional; details: Mus musculus, read-out: ED50 (the source's name)
# [4] = Portal vein area under the curve after intraduodenal administration; set-up: concentration or dose not given beside the values
SMILES,AUC [1] [ng·h/mL],half-life [2] [min],IC50 [3] [nM],AUC [4] [ng·h/mL],EC50 (NIH3T3) [nM]
CCCCCc1cc(C(=O)N[C@@H](CCSC)C(=O)O)c(-c2ccccc2C)cc1COc1cccnc1,,,2,,1000
CSCC[C@H](NC(=O)c1cc(-c2cccs2)c(COc2cccnc2)cc1-c1ccccc1C)C(=O)O,,,510,,
CCc1cc(C(=O)N[C@@H](CCSC)C(=O)O)c(-c2ccccc2C)cc1COc1cccnc1,,,11,,< 10000
CSCC[C@H](NC(=O)c1cc(-c2ccc(C)cc2)c(COc2cccnc2)cc1-c1ccccc1C)C(=O)O,,,370,,
CSCC[C@H](NC(=O)c1ccc(CNc2cccnc2)cc1-c1ccccc1C)C(=O)O,,,0.4,,3000
CSCC[C@H](NC(=O)c1cc(-c2cc(Cl)cc(Cl)c2)c(COc2cccnc2)cc1-c1ccccc1C)C(=O)O,,,95,,
CSCC[C@H](NC(=O)c1ccc(COc2cccnc2)cc1-c1ccccc1C)C(=O)O,,,,,400
CSCC[C@H](NC(=O)c1ccc(CN(Cc2cc(F)cc(F)c2)c2cccnc2)cc1-c1ccccc1C)C(=O)O,140,60,1.4,3560,50
CSCC[C@H](NC(=O)c1cc(CCc2ccccc2)c(COc2cccnc2)cc1-c1ccccc1C)C(=O)O,,,0.5,,1000
CSCC[C@H](NC(=O)c1ccc(CN(Cc2ccccc2)c2ccccc2)cc1-c1ccccc1C)C(=O)O,600,48,1.4,1900,400
CSCC[C@H](NC(=O)c1cc(CC2CCCCC2)c(COc2cccnc2)cc1-c1ccccc1C)C(=O)O,,,12,,1000
CSCC[C@H](NC(=O)c1ccc(CN(Cc2ccccc2)Cc2nccs2)cc1-c1ccccc1C)C(=O)O,,,7,,> 1000
CSCC[C@H](NC(=O)c1ccc(CN(Cc2cc(F)cc(F)c2)c2ccccc2)cc1-c1ccccc1C)C(=O)O,10800,114,0.4,14300,1000

# More lines, main results first:
AUC [1] [ng·h/mL],half-life [2] [min],IC50 [3] [nM],AUC [4] [ng·h/mL],SMILES,EC50 (NIH3T3) [nM]
500,49.8,0.1,3000,CSCC[C@H](NC(=O)c1ccc(CN(Cc2ccccc2)c2cccnc2)cc1-c1ccccc1C)C(=O)O,13
,,39,,CSCC[C@H](NC(=O)c1ccc(CN(C(=O)Cc2ccccc2)c2cccnc2)cc1-c1ccccc1C)C(=O)O,> 1000
1600,< 24,0.4,3200,CSCC[C@H](NC(=O)c1ccc(CN(Cc2ccccc2)Cc2cncs2)cc1-c1ccccc1C)C(=O)O,300
,,1,,CSCC[C@H](NC(=O)c1cc(Cc2ccccc2)c(COc2cccnc2)cc1-c1ccccc1C)C(=O)O,> 1000
300,67.8,0.2,2400,CSCC[C@H](NC(=O)c1ccc(CN(Cc2cc(F)cc(F)c2)Cc2cncs2)cc1-c1ccccc1C)C(=O)O,500
,,16,,CSCC[C@H](NC(=O)c1ccc(CN(Cc2ccccc2)Cc2cscn2)cc1-c1ccccc1C)C(=O)O,> 1000
900,< 24,0.8,1800,CSCC[C@H](NC(=O)c1ccc(CN(Cc2ccccc2)c2cnccn2)cc1-c1ccccc1C)C(=O)O,50
100,< 24,0.1,1000,CSCC[C@H](NC(=O)c1ccc(CN(CC2CCCCC2)c2cccnc2)cc1-c1ccccc1C)C(=O)O,10
20,30,0.4,10400,CSCC[C@H](NC(=O)c1ccc(CN(Cc2ccccc2)c2cncnc2)cc1-c1ccccc1C)C(=O)O,90
,,53,,CSCC[C@H](NC(=O)c1ccc(CN(C(=O)c2ccccc2)c2cccnc2)cc1-c1ccccc1C)C(=O)O,> 1000
,,29,,CSCC[C@H](NC(=O)c1cc(CC(C)C)c(COc2cccnc2)cc1-c1ccccc1C)C(=O)O,> 10000
400,< 24,0.1,2400,CSCC[C@H](NC(=O)c1ccc(CN(Cc2ccccc2)c2cncc(F)c2)cc1-c1ccccc1C)C(=O)O,30
,,7,,CSCC[C@H](NC(=O)c1ccc(CN(c2cccnc2)S(=O)(=O)c2ccccc2)cc1-c1ccccc1C)C(=O)O,
,,11,,CCCCc1cc(C(=O)N[C@@H](CCSC)C(=O)O)c(-c2ccccc2C)cc1COc1cccnc1,

# — ChEMBL document CHEMBL1132658, “Second-generation peptidomimetic inhibitors of protein farnesyltransferase demonstrating improved cellular potency and significant in vivo efficacy” (J Med Chem, 1999)
